Screening results (PubChem)
Shown are actives, neighbours in structure and some others; about 1.8% of the full set was active somewhere.
PABP1 MLLE inh – inhibitors of microRNA-mediated deadenylation, human PABP1 MLLE binding; P11940; GST-MLLE / FITC-PAM2 fluorescence polarization; inhibition, % at 20 µM; 360,000 tested, 0.36% active; AID 588489; in the data active means inhibition above about 35%, passing the limit was not always enough
eIF4E 4G PPI – eIF4E/eIF4G interaction inhibition in translation initiation; P63073+Q04637; TR-FRET eIF4E-eIF4GI(517-606) binding, 2 h; inhibition, % at 21.7 µM; 220,000 tested, 0.37% active; AID 782;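 active means inhibition above about 30%, limit read from the data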
Target sequence (P63073 whole entry, looked up): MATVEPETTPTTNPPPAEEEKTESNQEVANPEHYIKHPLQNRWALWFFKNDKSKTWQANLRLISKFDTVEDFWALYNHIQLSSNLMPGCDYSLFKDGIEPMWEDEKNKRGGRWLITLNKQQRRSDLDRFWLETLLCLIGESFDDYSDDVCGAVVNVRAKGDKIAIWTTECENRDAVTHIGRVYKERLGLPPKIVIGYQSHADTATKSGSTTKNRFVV
Target sequence (Q04637 whole entry, looked up): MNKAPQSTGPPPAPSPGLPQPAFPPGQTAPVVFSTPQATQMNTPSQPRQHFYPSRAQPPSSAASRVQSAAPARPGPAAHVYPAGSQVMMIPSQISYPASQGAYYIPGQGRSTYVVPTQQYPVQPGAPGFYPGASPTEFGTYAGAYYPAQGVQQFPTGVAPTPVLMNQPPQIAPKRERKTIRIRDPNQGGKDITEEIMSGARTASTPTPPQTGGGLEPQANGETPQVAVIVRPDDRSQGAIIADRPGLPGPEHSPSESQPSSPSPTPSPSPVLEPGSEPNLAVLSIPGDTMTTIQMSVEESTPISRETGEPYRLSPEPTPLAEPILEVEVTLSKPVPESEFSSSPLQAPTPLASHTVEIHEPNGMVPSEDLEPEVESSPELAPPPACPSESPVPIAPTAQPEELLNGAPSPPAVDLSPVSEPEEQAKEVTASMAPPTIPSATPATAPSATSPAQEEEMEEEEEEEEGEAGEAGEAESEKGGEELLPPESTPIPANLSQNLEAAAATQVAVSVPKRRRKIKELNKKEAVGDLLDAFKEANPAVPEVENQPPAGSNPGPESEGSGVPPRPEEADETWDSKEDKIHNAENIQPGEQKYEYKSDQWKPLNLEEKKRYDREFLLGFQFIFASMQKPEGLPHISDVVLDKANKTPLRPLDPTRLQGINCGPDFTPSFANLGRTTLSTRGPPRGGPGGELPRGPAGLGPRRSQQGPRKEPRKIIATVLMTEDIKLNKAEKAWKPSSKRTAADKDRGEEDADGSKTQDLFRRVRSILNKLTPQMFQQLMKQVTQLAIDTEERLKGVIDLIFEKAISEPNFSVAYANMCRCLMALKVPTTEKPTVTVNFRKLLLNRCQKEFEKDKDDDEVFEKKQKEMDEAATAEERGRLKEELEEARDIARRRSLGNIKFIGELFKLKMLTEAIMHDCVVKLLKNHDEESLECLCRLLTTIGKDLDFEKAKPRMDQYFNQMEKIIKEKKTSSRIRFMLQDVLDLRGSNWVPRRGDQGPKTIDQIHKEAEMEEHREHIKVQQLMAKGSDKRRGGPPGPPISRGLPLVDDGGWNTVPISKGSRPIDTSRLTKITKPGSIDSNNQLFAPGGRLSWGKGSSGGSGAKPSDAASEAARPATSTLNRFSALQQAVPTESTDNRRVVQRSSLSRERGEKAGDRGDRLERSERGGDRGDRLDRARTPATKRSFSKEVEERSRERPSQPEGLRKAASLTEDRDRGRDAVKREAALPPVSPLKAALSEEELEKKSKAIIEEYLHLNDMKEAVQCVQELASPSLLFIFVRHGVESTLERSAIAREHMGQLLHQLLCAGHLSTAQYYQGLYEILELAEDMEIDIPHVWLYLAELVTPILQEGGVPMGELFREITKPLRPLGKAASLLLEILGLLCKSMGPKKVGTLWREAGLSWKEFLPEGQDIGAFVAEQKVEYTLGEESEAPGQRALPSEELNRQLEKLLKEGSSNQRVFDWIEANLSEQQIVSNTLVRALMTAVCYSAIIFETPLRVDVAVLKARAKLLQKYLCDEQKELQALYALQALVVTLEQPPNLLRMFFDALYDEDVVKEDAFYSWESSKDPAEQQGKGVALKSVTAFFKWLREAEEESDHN
PABP FP inh – PABP-poly(A) binding inhibition; AID 2014; calls only at 35 µM; P11940; PABP-poly(A) RNA binding, fluorescence polarization; 290,000 tested, 1% active;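 further: calls also rest on retests at 20 µM and on dose response follow-up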
eIF4H inh – inhibitors of RNA binding by human eIF4H; inhibition, % at 35 µM; 290,000 tested, 0.94% active; Q15056; eIF4H fluorescence polarization binding assay;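 further: calls also rest on retests at 20 µM and on dose response follow-up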
HCV core dimer – HCV core protein dimerization inhibition; TR-FRET GST/Flag-core106 dimerization, 1536-well; inhibition, % at 5 µM; 300,000 tested, 0.33% active;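 active means inhibition above the mean of all tested compounds plus 3 SD, set per screening campaign, cut at about 45% in these data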
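Assay system: tagged HCV core106 pair (GST and Flag); medium: KF-containing HEPES buffer, pH 7.45, DTT, CHAPS, BSA; also added: Eu donor and XL665 acceptor anti-tag antibodies; dosing: 5 µM single dose; timing: compound-protein-antibody incubation 4 h at 22.5 °C; signal: TR-FRET 671 and 617 nm emission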
UBC9 SUMO inh – SUMOylation inhibition; AID 2006; 290,000 tested, 0.36% active; inhibition, % at 35 µM; HTRF SUMOylation assay, SAE1/SAE2 + UBC9, in vitro; in the data active means inhibition above about 50%, passing the limit was not always enough; inconclusive means no clear call, values can overlap the other calls
Of the large screens only hits and unclear results are named; the others gave an inactive call. Unless noted, how the calls were made is not given here.

COc1ccc2c(c1)Cc1sc(NC(C)=O)nc1-2	PABP1 MLLE inh 37.3
Cc1cc[n+](-c2nc3ccccc3nc2[N-]S(=O)(=O)c2ccccc2)cc1	PABP FP inh active, eIF4H inh 51
CCn1cc(C(=O)Nc2ncccc2O)c(=O)c2cc(F)c(N3CCN(C(=O)c4ccco4)CC3)cc21	none (no result: eIF4E 4G PPI)
CNc1nc(-c2ccccc2)cc(C(F)(F)F)c1C#N	PABP FP inh active, eIF4H inh 96
S=C1NC[C@H](Cc2ccccc2)N1CCCCC1CCCCC1	none
O=C(Nc1ccc2c(c1)CN(Cc1ccc(CO)o1)CC2)c1ccc(C(F)(F)F)cc1	HCV core dimer 58 (no result: eIF4E 4G PPI)
S=C1NC[C@H](CC2CCCCC2)N1CCCCC1CCCCC1	eIF4E 4G PPI 31
COCC(C)n1c(C)cc(C(=O)CSc2nnc(-c3ccco3)o2)c1C (stereo not drawn)	none (no result: eIF4E 4G PPI, PABP FP inh, eIF4H inh, HCV core dimer, UBC9 SUMO inh)
O=C(Nc1ccccc1OC(=O)c1ccccc1)c1ccccc1	none (no result: eIF4E 4G PPI, PABP FP inh, eIF4H inh, HCV core dimer, UBC9 SUMO inh)
CC(=O)c1c(C)oc2ccc(NS(=O)(=O)c3ccc(C)cc3)cc12	none (no result: eIF4E 4G PPI)
Cc1cc(C)nc(NS(=O)(=O)c2ccc(NC(=O)c3cc(=O)c4ccccc4o3)cc2)n1	none (no result: eIF4E 4G PPI, PABP FP inh, eIF4H inh, UBC9 SUMO inh)
Cc1cc2ncn(-c3ncccc3[N+](=O)[O-])c2cc1C	PABP1 MLLE inh 61 (no result: eIF4E 4G PPI)
Cc1cc(SCC(=O)NC(=O)NCc2ccco2)nc2ccccc12	none
COc1ccc(NC(=O)C(c2ccc(C)cc2)N(C)C(=O)Cc2cccs2)cc1 (stereo not drawn)	PABP FP inh active, eIF4H inh 63
C/C=C\C=C/C(=O)Nc1cccc(C2=NOC3(C2)C[C@H](C(N)=O)N(C(=O)CC)C3)c1 (stereo partly drawn)	none
O=C1CCCCC1CCc1ccncc1 (stereo not drawn)	none (no result: eIF4E 4G PPI, PABP FP inh, eIF4H inh, HCV core dimer, UBC9 SUMO inh)
COc1ccc2[nH]c3c(=O)n(CCCCC(=O)NCCN4CCCC4)c(=S)[nH]c3c2c1	none
CCN1C(=O)CC(Sc2ccccc2N)C1=O (stereo not drawn)	none
COc1ccc(-c2cc(C(F)(F)F)c3c(n2)sc2c(O)cc(=O)[nH]c23)c(OC)c1	HCV core dimer 48
CCOC(=O)c1c(-c2ccccc2)csc1NC(=O)CSc1ccccc1	none
Oc1c(Cl)cc(Cl)cc1Sc1cc(Cl)cc(Cl)c1O	PABP FP inh active, eIF4H inh 74, UBC9 SUMO inh 92 (no result: PABP1 MLLE inh)
CCc1cc2c(=O)nc3n(c2s1)Cc1ccccc1/C3=C(/O)c1ccccc1Cl	UBC9 SUMO inh inconclusive
COc1ccc(C2=NN(c3ccccc3)C(=O)/C2=C\c2ccc(O)c(OC)c2)cc1	UBC9 SUMO inh 74
CC1CCc2nc(N)c(C#N)c(-c3cccn3C)c2C1 (stereo not drawn)	PABP FP inh active, eIF4H inh 97
Cc1csc(NC(=O)c2ccc(=O)[nH]c2)n1	none (no result: eIF4E 4G PPI)
O=c1nc2n(c3ccc(Br)cc13)CCS2	none
O=C1N=c2ccccc2=C1c1sc(NS(=O)(=O)Cc2ccccc2)nc1O	none
Cc1ccc(/C=c2\sc3nc(-c4ccccc4Br)nn3c2=O)o1	none
CN(C)CCN1CCN(C2CN(Cc3ccc([N+](=O)[O-])cc3)S(=O)(=O)C2)CC1 (stereo not drawn)	none (no result: eIF4E 4G PPI, PABP FP inh, eIF4H inh, HCV core dimer, UBC9 SUMO inh)
Cc1ccc(Cn2nc(C)c(NC(=O)CSc3nc4c(c(C(F)(F)F)n3)CCc3ccccc3-4)c2C)cc1	eIF4E 4G PPI 30
CCCn1nnnc1NCc1ccccc1C	none (no result: eIF4E 4G PPI)
COC(=O)c1cccc(NC(=O)CSc2nc(O)c(-c3ccccc3)c(=O)[nH]2)c1	PABP FP inh active, eIF4H inh inconclusive
Cn1c(SCC(=O)NC(=O)NCc2ccco2)nnc1-c1ccccc1	PABP FP inh active, eIF4H inh 92.0, HCV core dimer 56.6
O=C(c1ccccc1)N1CCN(C(=S)NCc2ccc3c(c2)OCO3)CC1	none
CN1/C(=C\C=N\O)C(C)(C)c2ccccc21	none
COc1ccc(C2NC(=S)NC3=C2CCCC3=C2SCCS2)cc1 (stereo not drawn)	HCV core dimer 48
CCOC(=O)c1c(-c2ccccc2)csc1NC(=O)/C(C#N)=C/c1ccc(O)c(OC)c1	PABP FP inh active, eIF4H inh inconclusive
Cc1ccc(/C=C2\C(=O)Nc3ccccc32)o1	PABP FP inh active, eIF4H inh 87
Cc1cc(C(=O)CSc2nnc(-c3ccco3)o2)c(C)n1Cc1ccco1	PABP FP inh active, eIF4H inh 65
COC(=O)c1ccccc1NC(=O)CSc1nc(O)c(-c2ccccc2)c(=O)[nH]1	none
CCN(CC(=O)Nc1ccc(OC)cc1)C(=O)CSCc1c(C)noc1C	PABP1 MLLE inh 157.9 (no result: eIF4E 4G PPI, PABP FP inh, eIF4H inh, HCV core dimer, UBC9 SUMO inh)
O=C(CSc1ccc(-c2ccccn2)nn1)c1ccc([N+](=O)[O-])cc1	none
C=C(C)C(=O)Nc1cccc(C2=NOC3(C2)C[C@@H](C(N)=O)N(C(=O)/C=C/C=C/C)C3)c1 (stereo partly drawn)	PABP FP inh active, eIF4H inh 93
CCOC(=O)C1Nc2ccc(C(=O)O)cc2C2C=CCC12 (stereo not drawn)	PABP1 MLLE inh 50.0, PABP FP inh active, eIF4H inh 95.6 (no result: eIF4E 4G PPI)
Cc1onc(-c2c(F)cccc2Cl)c1C(=O)NC1CCCCCC1	none (no result: eIF4E 4G PPI)
CC(=O)NC(CC(=O)NC1CCCCCC1)c1ccccc1 (stereo not drawn)	none
Oc1[nH]c2ccccc2c1N=Nc1ccccc1Cl	none (no result: eIF4E 4G PPI, PABP FP inh, eIF4H inh, HCV core dimer, UBC9 SUMO inh)
Cc1ccc(C)c(NC(=S)NC(=O)c2cncc(Br)c2)c1	PABP1 MLLE inh 40 (no result: eIF4E 4G PPI, PABP FP inh, eIF4H inh, UBC9 SUMO inh)
O=C1C=C(N(CCO)Cc2ccccc2)c2ccccc2C1=O	UBC9 SUMO inh 64 (no result: HCV core dimer)
CC12CC3(C)CC(C)(C1)CC(C(=O)NC(=S)NC(C)(C)C)(C2)C3	PABP1 MLLE inh 42.6
CCOC(=O)c1c(N)sc2c1CCCC2	none
CCOc1cc(C=NN=C2c3ccccc3-c3ccccc32)ccc1O	none (no result: eIF4E 4G PPI, PABP FP inh, eIF4H inh, HCV core dimer, UBC9 SUMO inh)
O=C(CNc1cccc2ccccc12)N/N=C/C=C/c1ccco1	eIF4H inh inconclusive, UBC9 SUMO inh 98
COc1cccc2cc(-c3ccnc(=S)[nH]3)oc12	none (no result: PABP1 MLLE inh)
Cc1ccc(C)c(NC(=O)CSc2ccc(-c3ccco3)nn2)c1	none
Nc1cccnc1Sc1ccc(Cl)cc1	none
Oc1ccc(/C=N/Nc2ccnc3cc(Cl)ccc23)c(O)c1O	eIF4H inh 67 (no result: eIF4E 4G PPI)
COc1ccc(-c2nnc(SCC(=O)c3cc(C)n(Cc4cccs4)c3C)o2)cc1	none
Cc1cc(C(=O)CSc2nc3ccccc3[nH]2)c(C)n1Cc1ccco1	PABP FP inh active, eIF4H inh 87
Oc1c(C=Nc2ccccc2Cl)[nH]c2ccccc12	PABP1 MLLE inh 43
O=C(NCCCNC(=O)c1cnccn1)c1cccc(F)c1	none (no result: eIF4E 4G PPI)
Cn1c(=O)c2c(-c3ccccc3)n(-c3cccc(O)c3)cc2n(C)c1=O	none (no result: eIF4E 4G PPI, PABP FP inh, eIF4H inh, HCV core dimer, UBC9 SUMO inh)
